STAT1 act: increases IFN-gamma driven STAT1 reporter signal; NIH 3T3 STAT1-luciferase reporter, luminescence; 100% = IFN-gamma alone, no compound; 200,000 tested, 2.6% active; activation (% of control), % at 5.5 µM;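 active means activation above the screen-wide mean activation plus 3 SD, cut at about 130% in these data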;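 further: raw ratio to IFN-gamma control signal so 100% means no change and 0% no light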
NF-kB neuron act: raises NF-kB expression in human neuronal cells; NF-kB reporter expression; stronger effect = higher value; fold change at 12.5 µM; 190,000 tested, 1.6% active; AID 1239; in the data active means fold change above about 3.3
APP 5'UTR act: activates APP 5'UTR luciferase reporter; SH-SY5Y APP 5'UTR luciferase reporter, luminescence; zero percent = DMSO vehicle wells; activation, % at 2 µM; 190,000 tested, 1% active; AID 1276;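 active means activation above a set limit, based on mean plus 3 SD of controls, cut at about 140% in these data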
MDM2 E3 inh: inhibitors of human Mdm2 E3 ubiquitin ligase. signal enhancement, % at 5 µM. cell-based MDM2 ubiquitination luciferase reporter, 2 h; 0 = plate control, 100 = twice control, blank-subtracted. 210,000 tested, 0.11% active. Q00987;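 active means signal enhancement of 30% or more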;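 further: luminescence tracks abundance of the self-degrading MDM2-luciferase fusion protein; higher signal means inhibition of MDM2 E3 ligase activity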
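Timing – 2 h compound exposure at 37 °C · Assay system – mammalian cells stably expressing self-ubiquitinating, self-degrading MDM2 E3–luciferase fusion · Amount – 2000 cells seeded into each well · Measure – % luminescence enhancement versus blank-corrected plate control mean · Measured by – SteadyLite luminescence, 15 min reagent step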
PERK inh: inhibitors of human PERK kinase. CHO PERK-DD fusion, SEAP luminescence translation reporter. inhibition, % at 5.6 µM. 220,000 tested, 0.17% active;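 active means inhibition above the mean inhibition of all tested compounds plus 3 SD, set separately per screening campaign, cut at about 2.9% in these data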;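 further: PERK kinase domain activated by AP20187 dimerizer at 100 nM; 0% = DMSO with dimerizer and 100% = rapamycin at 8.4 µM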
Target sequence (Q9NZJ5 whole entry, looked up, the tested form may be a part): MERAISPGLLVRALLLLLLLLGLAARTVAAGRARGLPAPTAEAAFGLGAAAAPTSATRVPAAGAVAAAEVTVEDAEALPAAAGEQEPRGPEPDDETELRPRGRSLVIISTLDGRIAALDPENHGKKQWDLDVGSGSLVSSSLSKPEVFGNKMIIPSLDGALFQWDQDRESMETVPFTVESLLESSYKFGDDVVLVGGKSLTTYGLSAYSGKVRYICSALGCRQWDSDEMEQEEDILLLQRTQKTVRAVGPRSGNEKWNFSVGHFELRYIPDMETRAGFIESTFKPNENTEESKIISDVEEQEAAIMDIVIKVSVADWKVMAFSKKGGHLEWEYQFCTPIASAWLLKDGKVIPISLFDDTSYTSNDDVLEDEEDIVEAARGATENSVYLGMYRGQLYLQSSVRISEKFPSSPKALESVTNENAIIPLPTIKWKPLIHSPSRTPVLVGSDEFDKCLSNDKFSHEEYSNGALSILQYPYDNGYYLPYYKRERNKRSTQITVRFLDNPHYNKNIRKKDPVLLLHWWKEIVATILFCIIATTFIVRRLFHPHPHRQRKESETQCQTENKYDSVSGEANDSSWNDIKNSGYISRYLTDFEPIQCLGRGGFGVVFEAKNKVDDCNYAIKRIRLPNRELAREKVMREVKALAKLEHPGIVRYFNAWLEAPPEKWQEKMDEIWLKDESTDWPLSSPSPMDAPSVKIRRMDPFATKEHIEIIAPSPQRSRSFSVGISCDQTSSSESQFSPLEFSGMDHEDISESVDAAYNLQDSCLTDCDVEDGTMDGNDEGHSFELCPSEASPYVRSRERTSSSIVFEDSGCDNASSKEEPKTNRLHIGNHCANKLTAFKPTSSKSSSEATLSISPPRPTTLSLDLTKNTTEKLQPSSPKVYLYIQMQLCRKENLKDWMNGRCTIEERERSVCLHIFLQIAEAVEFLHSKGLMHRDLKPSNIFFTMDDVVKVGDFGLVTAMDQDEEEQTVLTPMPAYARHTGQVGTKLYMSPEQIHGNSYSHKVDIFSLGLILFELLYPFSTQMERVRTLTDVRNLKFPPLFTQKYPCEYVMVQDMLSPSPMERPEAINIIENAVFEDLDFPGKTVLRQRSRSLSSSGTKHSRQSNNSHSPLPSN
AHR activator: human AHR activation. AID 2796. activation, % at 5 µM. AHR-responsive luciferase reporter cells, luminescence. 320,000 tested, 2.5% active. P35869; in the data active means activation above about 47%;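 further: 0% = vehicle wells and 100% = reference agonist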
* = called active by the depositor; . = no result given. Only some compounds are listed: those with a hit (about 4.5% of all), similar ones and a draw of the others.

SMILES	STAT1 act	NF-kB neuron act	APP 5'UTR act	MDM2 E3 inh	PERK inh	AHR activator
Cc1sc(NC(=O)C2CCCCC2)c(C#N)c1-c1ccccc1	130*	1.4	46	-11	0	29
CCOC(=O)c1cc(-c2ccccc2)sc1N	135*	2.4	28	-15	0	0
CNC(=O)Nc1cccc2cccnc12	.	.	.	-9	0	2
COc1ccc(-c2cc(-c3ccccc3)nc(NN)n2)cc1OC	.	.	.	.	.	65*
COC(=O)/C(=C\c1ccc2c(c1)c1ccccc1n2C)NC(=O)c1ccccc1	108	0.59	8	-5	0	76*
CCOC(=O)N1CCN(C(=O)CSc2nc3c([nH]c4ccccc43)c(=O)n2C)CC1	97	1.1	1	-8	0	51*
O=C(Nc1ccncc1)C1COc2ccccc2O1 (stereo unspecified)	96	1	-6	-12	0	5
CCOc1c2ccc(C(=O)NCc3ccc(C)cc3)cc2nn1CCOC	99	1.1	10	-12	0	-5
COC(=O)c1cnn2c1C(=O)N(Cc1cccs1)CC2	102	1.1	1	-2	0	0
Cc1ccc(-c2nc3cnccn3c2Nc2ccc3c(c2)OCO3)o1	103	1.3	-9	-4	0	53*
CCOC(=O)N1CCC2(CC1)C(C#N)=C(N)Oc1c2sc2nc(C)cc(C)c12	83	1.6	-13	1	0	11
CCOc1ccc(N2C(=O)S/C(=C\c3cc(OC)c(OC)c(OC)c3)C2=O)cc1	.	.	.	-8	0	-7
O=C(COc1ccc(Br)cc1)NCc1cn2ccccc2n1	.	.	.	.	0	4
COCCSc1nc(N)c2c3c(sc2n1)CN(C)CC3	.	.	.	-17	0	13
Cc1cccc(/C(N)=N/OC(=O)c2ccco2)c1	110	6.4*	163*	-13	1	-2
COc1cc2c(cc1OC)C(c1ccsc1)CC(=O)N2 (stereo unspecified)	90	1.3	13	-13	0	21
COc1cc2c(cc1NC(=O)CSc1ccc(C)cc1)oc1ccccc12	102	0.83	11	-3	2	9
CC1=NN(C(N)=S)C(=O)C1N=Nc1ccc(O)cc1 (stereo unspecified)	95	2.1	-9	-6	1	.
CCCCCN(C(=O)CCC(=O)OC(C)C(=O)c1ccc(Cl)cc1)c1c(N)n(CCCC)c(=O)[nH]c1=O (stereo unspecified)	.	.	.	.	.	1
CN(C)c1cc(-c2ccc(Cl)cc2)oc(=O)c1Cl	.	.	.	-10	-1	56*
CCC(=O)Nc1nnc(-c2cccs2)s1	116	0.95	10	-4	0	74*
O=C(NC(=S)Nc1nc2ccccc2s1)c1ccco1	130*	0.82	143*	-8	1	34
CCc1nnc(NC(=O)C2COc3ccccc3O2)s1 (stereo unspecified)	114	2.2	50	.	1	2
O=C1c2ccccc2C(=O)N1CSc1nnc(Nc2ccccc2)s1	102	.	17	5	0	1
CCOc1ccc2nc(N3CCC(C(=O)Nc4nnc(CC)s4)CC3)sc2c1	134*	1.7	33	-3	-1	13
SMILES	STAT1 act	NF-kB neuron act	APP 5'UTR act	MDM2 E3 inh	PERK inh	AHR activator
COc1ccc(/C=C(\NC(=O)c2ccccc2)C(=O)NCc2ccco2)cc1OC	.	.	.	.	.	0
Nc1cc(-c2ccc(Cl)cc2)nn1-c1ccccc1	149*	2.6	88	-2	0	-5
O=C(/C=C/c1ccccc1[N+](=O)[O-])Nc1ccccc1	128	8.3*	172*	-24	0	7
COc1ccc(Cl)cc1NC(=O)CCN1C(=O)C2C3C=CC(C4CC34)C2C1=O (stereo unspecified)	.	.	.	.	.	11
C=CCn1c(SCC(=O)NC2CCCC2)nc2c([nH]c3ccccc32)c1=O	.	.	.	.	.	63*
O=C(c1ccc(-c2ccc(Cl)cc2Cl)o1)N1CCOCC1	138*	3	80	2	0	21
CCOc1ccccc1NC(=O)c1cc(=O)[nH]c2ccc(S(=O)(=O)N3CCOCC3)cc12	.	.	.	.	.	57*
Cc1cc(NC(=O)CSc2nc3ccc(Cl)cc3[nH]2)no1	94	1.1	17	0	-1	16
O=S(=O)(c1ccc(S(=O)(=O)N2CCOCC2)cc1)N1CCCC1	102	1.5	3	-9	0	-1
Cc1cc(C)cc(N(CC(=O)NC2CCCC2)C(=O)CNC(=O)c2cccs2)c1	.	.	.	.	.	0
Cc1ccc2sc(NC(=O)C3CC3)nc2c1C	.	.	.	.	.	44
O=P(COCCOCCOCP(=O)(c1ccccc1)c1ccccc1)(c1ccccc1)c1ccccc1	92	0.92	1	3	0	1
Fc1ccccc1-c1csc(=Nc2cccnc2)n1CCCn1ccnc1	92	0.52	-12	-18	-1	70*
CN=c1scc(-c2ccco2)n1/N=C/c1ccc(O)c(O)c1	100	3.8*	9	-21	0	.
Cc1ccc(COn2c(-c3ccc(Cl)cc3)nc3ccc([N+](=O)[O-])cc32)cc1	135*	5.3*	.	-20	1	4
COc1cc(CN(C(=O)c2cccs2)C2CCS(=O)(=O)C2)cc(OC)c1OC (stereo unspecified)	.	.	.	.	.	-4
Cc1nc(C)c(/C(O)=C/c2nc3ccccc3oc2=O)s1	86	4.8*	1	-3	-1	4
CCN(CC)C(=O)CSc1nnc2cc(C)c3ccccc3n12	96	1.1	6	-10	0	52*
C(=N\Nc1ccc(-n2ccnc2)nn1)/c1ccccc1	109	1.3	-6	-16	1	27
Cc1ccc(N=Nc2[nH]c3ccccc3c2O)cc1	130*	1.9	13	-8	1	77*
COc1cc(CNS(=O)(=O)c2ccc3c(c2)CC(C)N3C(C)=O)cc(OC)c1OC (stereo unspecified)	.	.	.	.	.	2
CCOc1ccc(NC(=S)Nc2cc(-c3ccccc3)[nH]n2)cc1	103	1.6	11	3	-1	78*
CCCCn1c(N)c(N(CCOC)C(=O)COC(=O)CCOc2ccccc2)c(=O)[nH]c1=O	.	.	.	.	.	2
CCN(CC(=O)NCc1ccc(F)cc1)C(=O)c1ccc(COc2ccccc2)cc1	.	.	.	.	.	10
CCOc1ccccc1CN1CCN(Cc2[nH]c3ccccc3c2C)CC1CCO (stereo unspecified)	108	0.9	1	-2	-1	51*
SMILES	STAT1 act	NF-kB neuron act	APP 5'UTR act	MDM2 E3 inh	PERK inh	AHR activator
Clc1ccc(-c2nnc(Sc3nc4ccccc4o3)c3ccccc23)cc1	103	4.2*	11	-18	1	-1
CCSc1nnc(NC(=O)c2ccc3ccccc3n2)s1	142*	3	103	-26	-2	64*
CC(=O)NCCOc1ccc2oc3ccccc3c2c1	130*	2.2	17	-6	1	11
Brc1ccc(OCc2nc3ccccc3[nH]2)cc1	.	.	.	.	.	8
Nc1nnc(SCC(=O)c2ccc3ccccc3c2)s1	119	3.7*	21	-5	1	48*
Cc1c(C(=O)NCc2ccccn2)oc2ccc(Br)cc12	.	.	.	.	.	48*
O=C(O)c1cccc(Cn2c(Cl)c(/C=N/NC(=O)c3ccco3)sc2=O)c1	.	.	.	.	.	3
COC(=O)c1ccccc1NC(=O)c1c(O)c2c([nH]c1=O)CCCC2	106	1.2	17	-5	1	-6
COCCn1c(C)cc(C(=O)COC(=O)c2ccc3ncsc3c2)c1C	132*	1.1	83	-16	0	-6
